The record followed here is ChEMBL document CHEMBL1128417, “Synthesis and opioid activity of conformationally constrained dynorphin A analogues. 1. Conformational constraint in the "message" sequence” (J Med Chem, 1995).

Structures are written as SMILES.

Assay [1] addresses T1, Opioid receptors; mu & delta (Homo sapiens) (UniProt P41143+P35372). Briefly: Ki ratio which is the ratio of Ki of k opioid receptor to the Ki of mu opioid receptor to the Ki of delta opioid receptor; 1/1.3/92. The class given is protein assay.
Assay [2] is filed under the species Cavia porcellus. Briefly: Relative potency against electrically evoked contractions of the guinea pig ileum(GPI). Type of assay: functional. Set-up: reference not given here.
For assay [3], the species on record is Cavia porcellus. Briefly: In vitro inhibition of electrically evoked contractions of the guinea pig ileum (GPI). Type of assay: functional. In a few lines:
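Guinea pig ileum preparation, electrically stimulated; peptidase inhibitors (10 µM bestatin, 0.3 µM thiorphan) added to the tissue bath 5 min before each experiment. IC50 for inhibition of contractions taken from at least three replicates in tissues from different animals.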

The target of assay [4] is Delta-type opioid receptor (Rattus norvegicus, UniProt P33533). Briefly: Compound was evaluated for binding affinity against delta opioid receptor of rat forebrain using [3H]-DPDPE as the radioligand using competition binding assays.
The target of assay [5] is Kappa-type opioid receptor (Cavia porcellus, UniProt P41144). Briefly: Compound was evaluated for binding affinity against Opioid receptor kappa 1 using as the radioligand using competition binding assays.
For the next assay, the target named is Mu-type opioid receptor (Rattus norvegicus, UniProt P33535). Briefly: Compound was evaluated for binding affinity against Opioid receptor mu 1 of rat forebrain using [3H]DAMGO as the radioligand using competition binding assays.
In assay [6] the target is T1, Opioid receptors; mu & delta (Homo sapiens). Briefly: Ki ratio which is the ratio of Ki of k opioid receptor to the Ki of mu opioid receptor to the Ki of delta opioid receptor; 3.6/1/74. Type of assay: protein assay.
The target is the same in assay [7]. Briefly: Ki ratio which is the ratio of Ki of k opioid receptor to the Ki of mu opioid receptor to the Ki of delta opioid receptor; 1.3/1/27. Type of assay: protein assay.
For assay [8] the target is unchanged. Briefly: Ki ratio which is the ratio of Ki of k opioid receptor to the Ki of mu opioid receptor to the Ki of delta opioid receptor; 1/2.2/47. Type of assay: protein assay.

In the case of `CC[C@H](C)[C@H](NC(=O)[C@H](CCCN=C(N)N)NC(=O)[C@H](CCCN=C(N)N)NC(=O)[C@@H]1CCNC(=O)C[C@@H](NC(=O)[C@@H](N)Cc2ccc(O)cc2)C(=O)NCC(=O)N[C@@H](Cc2ccccc2)C(=O)N1)C(=O)N[C@@H](CCCN=C(N)N)C(=O)N1CCC[C@@H]1C(=O)N[C@@H](CCCCN)C(=O)N[C@@H](CC(C)C)C(=O)N[C@@H](CCCCN)C(N)=O`, the Ki ratio result in assay [1] was “kappa/mu/delta”.
As to `CC[C@H](C)[C@H](NC(=O)[C@H](CCCN=C(N)N)NC(=O)[C@H](CCCN=C(N)N)NC(=O)[C@H](CC(C)C)NC(=O)[C@H](Cc1ccccc1)NC(=O)CNC(=O)[C@@H](CC(=O)O)NC(=O)[C@@H](N)Cc1ccc(O)cc1)C(=O)N[C@@H](CCCN=C(N)N)C(=O)N1CCC[C@H]1C(=O)N[C@@H](CCCCN)C(=O)N[C@@H](CC(C)C)C(=O)N[C@@H](CCCCN)C(N)=O` [listing 1 of 2 here], the Relative potency in the assay listed under Cavia porcellus [2] came to 32.
The term IC50 denotes the midpoint of a concentration-inhibition curve. The Ki is a measure of affinity in units of concentration, obtained from inhibition or displacement. On to `CC[C@H](C)[C@H](NC(=O)[C@H](CCCN=C(N)N)NC(=O)[C@H](CCCN=C(N)N)NC(=O)[C@@H]1CCNC(=O)C[C@@H](NC(=O)[C@@H](N)Cc2ccc(O)cc2)C(=O)NCC(=O)N[C@@H](Cc2ccccc2)C(=O)N1)C(=O)N[C@@H](CCCN=C(N)N)C(=O)N1CCC[C@H]1C(=O)N[C@@H](CCCCN)C(=O)N[C@@H](CC(C)C)C(=O)N[C@@H](CCCCN)C(N)=O` [listing 1 of 2 here], for which it took 0.23 nM to reach half-maximal inhibition in the assay listed under Cavia porcellus [3] (IC50). In addition, the Ki amounted to 12 nM in [4], 0.13 nM in assay [5] and 0.17 nM at Mu-type opioid receptor.
In the same order, the values of `CC[C@H](C)[C@H](NC(=O)[C@H](CCCN=C(N)N)NC(=O)[C@H](CCCN=C(N)N)NC(=O)[C@H](CC(C)C)NC(=O)[C@H](Cc1ccccc1)NC(=O)CNC(=O)[C@@H](CC(=O)O)NC(=O)[C@@H](N)Cc1ccc(O)cc1)C(=O)N[C@@H](CCCN=C(N)N)C(=O)N1CCC[C@H]1C(=O)N[C@@H](CCCCN)C(=O)N[C@@H](CC(C)C)C(=O)N[C@@H](CCCCN)C(N)=O` [listing 2 of 2 here] are 0.46 nM, 0.044 nM, 0.45 nM and 0.013 nM.
In turn, `CC[C@H](C)[C@H](NC(=O)[C@H](CCCN=C(N)N)NC(=O)[C@H](CCCN=C(N)N)NC(=O)[C@H](CC(C)C)NC(=O)[C@H](Cc1ccccc1)NC(=O)CNC(=O)CNC(=O)[C@@H](N)Cc1ccc(O)cc1)C(=O)N[C@@H](CCCN=C(N)N)C(=O)N1CCC[C@H]1C(=O)N[C@@H](CCCCN)C(=O)N[C@@H](CC(C)C)C(=O)N[C@@H](CCCCN)C(N)=O` [listing 1 of 2 here] gave a Relative potency in the assay filed under Cavia porcellus [2] of 100.
Take `CC[C@H](C)[C@H](NC(=O)[C@H](CCCN=C(N)N)NC(=O)[C@H](CCCN=C(N)N)NC(=O)[C@@H]1CCCNC(=O)C[C@@H](NC(=O)[C@@H](N)Cc2ccc(O)cc2)C(=O)NCC(=O)N[C@@H](Cc2ccccc2)C(=O)N1)C(=O)N[C@@H](CCCN=C(N)N)C(=O)N1CCC[C@H]1C(=O)N[C@@H](CCCCN)C(=O)N[C@@H](CC(C)C)C(=O)N[C@@H](CCCCN)C(N)=O`: the Ki ratio result in assay [6] is “mu/kappa/delta”. Also, the IC50 in the assay listed under Cavia porcellus [3] was 0.4 nM. For the same molecule, the Relative potency in the assay listed under Cavia porcellus [2] came out at 55. The Ki came out at 14.1 nM in assay [4], 0.68 nM in [5] and 0.19 nM at Mu-type opioid receptor.
In the assay listed under Cavia porcellus [2], `CC[C@H](C)[C@H](NC(=O)[C@H](CCCN=C(N)N)NC(=O)[C@H](CCCN=C(N)N)NC(=O)[C@@H]1CCNC(=O)C[C@@H](NC(=O)[C@@H](N)Cc2ccc(O)cc2)C(=O)NCC(=O)N[C@@H](Cc2ccccc2)C(=O)N1)C(=O)N[C@@H](CCCN=C(N)N)C(=O)N1CCC[C@H]1C(=O)N[C@@H](CCCCN)C(=O)N[C@@H](CC(C)C)C(=O)N[C@@H](CCCCN)C(N)=O` [listing 2 of 2 here] returned a Relative potency of 96.
`CC[C@H](C)[C@H](NC(=O)[C@H](CCCN=C(N)N)NC(=O)[C@H](CCCN=C(N)N)NC(=O)[C@H](CC(C)C)NC(=O)[C@H](Cc1ccccc1)NC(=O)CNC(=O)CNC(=O)[C@@H](N)Cc1ccc(O)cc1)C(=O)N[C@@H](CCCN=C(N)N)C(=O)N1CCC[C@H]1C(=O)N[C@@H](CCCCN)C(=O)N[C@@H](CC(C)C)C(=O)N[C@@H](CCCCN)C(N)=O` [listing 2 of 2 here] came in with an IC50 in the assay filed under Cavia porcellus [3] of 0.22 nM.
The molecule `CC[C@H](C)[C@H](NC(=O)[C@H](CCCN=C(N)N)NC(=O)[C@H](CCCN=C(N)N)NC(=O)[C@H](CCCN=C(N(C)C)N(C)C)NC(=O)[C@H](Cc1ccccc1)NC(=O)CNC(=O)[C@@H](CC(=O)O)NC(=O)[C@@H](N)Cc1ccc(O)cc1)C(=O)N[C@@H](CCCN=C(N)N)C(=O)N1CCC[C@H]1C(=O)N[C@@H](CCCCN)C(=O)N[C@@H](CC(C)C)C(=O)N[C@@H](CCCCN)C(N)=O` registered an IC50 in the assay filed under Cavia porcellus [3] of 1.78 nM. This molecule also gave a Relative potency in the assay listed under Cavia porcellus [2] of 12. The Ki in assay [4] worked out at 14.2 nM; in assay [5] it was 0.36 nM; at Mu-type opioid receptor, 0.28 nM.
With `CC[C@H](C)[C@H](NC(=O)[C@H](CCCN=C(N)N)NC(=O)[C@H](CCCN=C(N)N)NC(=O)[C@H](CN=C(N(C)C)N(C)C)NC(=O)[C@H](Cc1ccccc1)NC(=O)CNC(=O)[C@@H](CC(=O)O)NC(=O)[C@@H](N)Cc1ccc(O)cc1)C(=O)N[C@@H](CCCN=C(N)N)C(=O)N1CCC[C@H]1C(=O)N[C@@H](CCCCN)C(=O)N[C@@H](CC(C)C)C(=O)N[C@@H](CCCCN)C(N)=O`, the Ki ratio result in assay [7] was “mu/kappa/delta”. This molecule had a half-maximal inhibitory concentration (IC50) in the assay filed under Cavia porcellus [3] of 0.46 nM. The Relative potency in the assay filed under Cavia porcellus [2] is 48. Further, the inhibition constant Ki amounted to 4.31 nM in [4], 0.21 nM in [5] and 0.16 nM at Mu-type opioid receptor.
In the assay filed under Cavia porcellus [3], `CC[C@H](C)[C@H](NC(=O)[C@H](CCCN=C(N)N)NC(=O)[C@H](CCCN=C(N)N)NC(=O)[C@@H]1CNC(=O)C[C@@H](NC(=O)[C@@H](N)Cc2ccc(O)cc2)C(=O)NCC(=O)N[C@@H](Cc2ccccc2)C(=O)N1)C(=O)N[C@@H](CCCN=C(N)N)C(=O)N1CCC[C@H]1C(=O)N[C@@H](CCCCN)C(=O)N[C@@H](CC(C)C)C(=O)N[C@@H](CCCCN)C(N)=O` [listing 1 of 2 here] came in with an IC50 of 0.16 nM. The inhibitory constant (Ki) in assay [4] was 10.2 nM; in assay [5], 0.22 nM; at Mu-type opioid receptor it was 0.49 nM.
On to `CC[C@H](C)[C@H](NC(=O)[C@H](CCCN=C(N)N)NC(=O)[C@H](CCCN=C(N)N)NC(=O)[C@H](CCN=C(N(C)C)N(C)C)NC(=O)[C@H](Cc1ccccc1)NC(=O)CNC(=O)[C@@H](CC(=O)O)NC(=O)[C@@H](N)Cc1ccc(O)cc1)C(=O)N[C@@H](CCCN=C(N)N)C(=O)N1CCC[C@H]1C(=O)N[C@@H](CCCCN)C(=O)N[C@@H](CC(C)C)C(=O)N[C@@H](CCCCN)C(N)=O`, for which the half-inhibitory concentration (IC50) in the assay filed under Cavia porcellus [3] is 0.18 nM. For the same molecule, the Relative potency in the assay listed under Cavia porcellus [2] is 122. Moreover, the Ki stood at 7.52 nM in [4], 0.14 nM in [5] and 0.32 nM on Mu-type opioid receptor.
Consider `CC[C@H](C)[C@H](NC(=O)[C@H](CCCN=C(N)N)NC(=O)[C@H](CCCN=C(N)N)NC(=O)[C@@H]1CNC(=O)C[C@@H](NC(=O)[C@@H](N)Cc2ccc(O)cc2)C(=O)NCC(=O)N[C@@H](Cc2ccccc2)C(=O)N1)C(=O)N[C@@H](CCCN=C(N)N)C(=O)N1CCC[C@@H]1C(=O)N[C@@H](CCCCN)C(=O)N[C@@H](CC(C)C)C(=O)N[C@@H](CCCCN)C(N)=O`, for which the Ki ratio result in [8] is on record as “kappa/mu/delta”.
The molecule `CC[C@H](C)[C@H](NC(=O)[C@H](CCCN=C(N)N)NC(=O)[C@H](CCCN=C(N)N)NC(=O)[C@@H]1CNC(=O)C[C@@H](NC(=O)[C@@H](N)Cc2ccc(O)cc2)C(=O)NCC(=O)N[C@@H](Cc2ccccc2)C(=O)N1)C(=O)N[C@@H](CCCN=C(N)N)C(=O)N1CCC[C@H]1C(=O)N[C@@H](CCCCN)C(=O)N[C@@H](CC(C)C)C(=O)N[C@@H](CCCCN)C(N)=O` [listing 2 of 2 here] yielded a Relative potency in the assay filed under Cavia porcellus [2] of 138.
